Test results published in ChEMBL document CHEMBL1765022, “Synthesis and biological evaluation of tetracyclic thienopyridones as antibacterial and antitumor agents” (Bioorg Med Chem, 2011).
pIC50: −log10 of the molar value. In brackets after ≈: the same amount, converted by molar mass.

Experiments:
[1] = system: Bacillus subtilis; assay: Antimicrobial activity against Bacillus subtilis ATCC 6633 by broth dilution method; format: functional
Summary of the method: (§1)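 Twofold serial broth dilution in Mueller Hinton Broth. […] Growth (drug-free), DMSO solvent and organism-free sterility tubes were included. Three replicates per organism, at least three independent experiments.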

[2] = system: MCF7; assay: Antitumor activity against human MCF7 cells after 72 hrs by MTT assay; format: functional, cell-based; details: MCF7, 72 h
Summary of the method: (§2)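 Cells were kept at 37 °C in 5% CO₂, in medium with 2 mM glutamine and 10% FBS; HuDe fibroblasts were grown in DMEM. Compounds were freshly dissolved in DMSO (final ≤0.1% v/v; controls received equal solvent) and applied at 0.1–20 µM for 72 h. Viability was read by MTT. IC₅₀ was extrapolated from Hill-fitted dose–response curves, from at least three independent experiments.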

[3] = system: Haemophilus influenzae; assay: Antimicrobial activity against Haemophilus influenzae ATCC 19418 by broth dilution method; format: functional
Summary of the method: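 H. influenzae was grown in Haemophilus Test Medium using twofold serial broth dilution. […] Drug-free, DMSO-only and organism-free control tubes were included. Triplicates, with at least three independent experiments.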

[4] = system: Aspergillus niger; assay: Antimicrobial activity against Aspergillus niger ATCC 6275 by broth dilution method; format: functional
Summary of the method: (§3)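 Fungi were tested by twofold serial broth dilution in Sabouraud Dextrose Broth. Inoculum was 1x10³ CFU/mL, with 48 h at 30 °C before MIC determination. Growth, DMSO solvent and sterility controls were included. Three replicates per organism, at least three independent experiments.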

[5] = Antimicrobial activity against Bacillus thuringiensis var.kurstaki BGSC 4D1 by broth dilution method; format: functional, Bacillus thuringiensis serovar kurstaki; summary of the method: as §1
[6] = system: Bacillus cereus; assay: Antimicrobial activity against Bacillus cereus ATCC 11778 by broth dilution method; format: functional; summary of the method: as §1
[7] = system: A549; assay: Antitumor activity against human A549 cells after 72 hrs by MTT assay; format: functional, cell-based; details: A549, 72 h; summary of the method: as §2
[8] = system: Staphylococcus aureus; assay: Antimicrobial activity against Staphylococcus aureus ATCC 6538 by broth dilution method; format: functional; summary of the method: as §1
[9] = system: Candida tropicalis; assay: Antimicrobial activity against Candida tropicalis ATCC 1369 by broth dilution method; format: functional; summary of the method: as §3
[10] = system: Staphylococcus aureus; assay: Antimicrobial activity against quinilone-pencillin-resistant Staphylococcus aureus isolate SAR 4790 by broth dilution method; format: functional
Summary of the method: (§4)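 Twofold serial broth dilution in Mueller Hinton Broth. […] Drug-free tubes, DMSO-only tubes and organism-free tubes served as growth, solvent and sterility controls. Three replicates per organism, at least three independent experiments.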

[11] = system: Pseudomonas aeruginosa; assay: Antimicrobial activity against Pseudomonas aeruginosa ATCC 9027 by broth dilution method; format: functional; summary of the method: as §1
[12] = system: Staphylococcus aureus; assay: Antimicrobial activity against quinilone-pencillin-resistant Staphylococcus aureus isolate SAR 72 by broth dilution method; format: functional; summary of the method: as §4
[13] = system: NHDF; assay: Antitumor activity against human NHDF cells after 72 hrs by MTT assay; format: functional, cell-based; summary of the method: as §2
[14] = system: Staphylococcus epidermidis; assay: Antimicrobial activity against quinilone-pencillin-resistant Staphylococcus epidermidis clinical isolate by broth dilution method; format: functional
[15] = system: Acinetobacter baumannii; assay: Antimicrobial activity against Acinetobacter baumannii ATCC 19606 by broth dilution method; format: functional; summary of the method: as §1
[16] = system: Staphylococcus epidermidis; assay: Antimicrobial activity against Staphylococcus epidermidis ATCC 12228 by broth dilution method; format: functional; summary of the method: as §1
[17] = system: Priestia megaterium; assay: Antimicrobial activity against Bacillus megaterium ATCC 19213 by broth dilution method; format: functional; summary of the method: as §1
[18] = system: Escherichia coli; assay: Antimicrobial activity against Escherichia coli ATCC 8739 by broth dilution method; format: functional; summary of the method: as §1
[19] = system: Saccharomyces cerevisiae; assay: Antimicrobial activity against Saccharomyces cerevisiae ATCC 9763 by broth dilution method; format: functional; summary of the method: as §3
[20] = system: Escherichia coli; assay: Antimicrobial activity against quinilone-pencillin-resistant Escherichia coli clinical isolate by broth dilution method; format: functional
[21] = Inhibition of Escherichia coli topoisomerase 4 assessed as decatenation of kDNA after 30 mins by electrophoresis
Summary of the method: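 E. coli topoisomerase IV decatenation of kinetoplast DNA was run in 40 mM HEPES-KOH pH 7.6 with 100 mM potassium glutamate, at varying compound amounts. Products were separated by agarose electrophoresis and quantified by gel documentation. IC₅₀ (µg/mL) is the concentration halving decatenation relative to drug-free enzyme control.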

[22] = Inhibition of Escherichia coli DNA gyrase assessed as reduction of DNA supercoiling activity using pBR322 DNA substrate after 30 mins by electrophoresis
[23] = system: Acinetobacter baumannii; assay: Antimicrobial activity against quinilone-pencillin-resistant Acinetobacter baumannii clinical isolate by broth dilution method; format: functional

| Structure (SMILES) | MIC [1] [ng/mL] | pIC50 [2] | MIC [3] [ng/mL] | MIC [4] [ng/mL] | MIC [5] [ng/mL] | MIC [6] [ng/mL] | pIC50 [7] | MIC [8] [ng/mL] | MIC [9] [ng/mL] | MIC [10] [ng/mL] | MIC [11] [ng/mL] | MIC [12] [ng/mL] | pIC50 [13] | MIC [14] [ng/mL] | MIC [15] [ng/mL] | MIC [16] [ng/mL] | MIC [17] [ng/mL] | MIC [18] [ng/mL] | MIC [19] [ng/mL] | MIC [23] [ng/mL] | also measured |
| --- | --- | --- | --- | --- | --- | --- | --- | --- | --- | --- | --- | --- | --- | --- | --- | --- | --- | --- | --- | --- | --- |
| COc1c(C)cc2c([nH]c3c2sc2c3c(=O)c(C(=O)O)cn2C2CC2)c1C | 3000 (≈ 7.84 µM) | 5.60 | 6000 (≈ 15.7 µM) | > 100000 | 1500 (≈ 3.92 µM) | 3000 (≈ 7.84 µM) | 5.33 | 6000 (≈ 15.7 µM) | > 100000 | > 100000 | > 100000 | 3000 (≈ 7.84 µM) | < 5.00 | 3000 (≈ 7.84 µM) | > 100000 | 3000 (≈ 7.84 µM) | 3000 (≈ 7.84 µM) | > 100000 | > 100000 | – | – |
| O=C(O)c1cn(C2CC2)c2sc3c4ccccc4[nH]c3c2c1=O | 0.015 (≈ 4.62e-05 µM) | 5.28 | 30 (≈ 0.0925 µM) | > 100000 | 7 (≈ 0.0216 µM) | 7 (≈ 0.0216 µM) | 5.00 | 3 (≈ 0.00925 µM) | > 100000 | > 100000 | > 100000 | 700 (≈ 2.16 µM) | < 5.00 | 3000 (≈ 9.25 µM) | 70 (≈ 0.216 µM) | 30 (≈ 0.0925 µM) | 0.015 (≈ 4.62e-05 µM) | 25000 (≈ 77.1 µM) | > 100000 | > 100000 | MIC [20]: > 100000 ng/mL; IC50 [21]: > 24000 ng/mL; IC50 [22]: 1000 ng/mL (≈ 3.08 µM) |
| Cc1ccc2c(c1)[nH]c1c2sc2c1c(=O)c(C(=O)O)cn2C1CC1 | 0.3 (≈ 0.000887 µM) | 5.55 | 1500 (≈ 4.43 µM) | > 100000 | 150 (≈ 0.443 µM) | 300 (≈ 0.887 µM) | 5.16 | 70 (≈ 0.207 µM) | > 100000 | > 100000 | > 100000 | 12000 (≈ 35.5 µM) | < 5.00 | 25000 (≈ 73.9 µM) | 700 (≈ 2.07 µM) | 300 (≈ 0.887 µM) | 7 (≈ 0.0207 µM) | > 100000 | > 100000 | > 100000 | – |
| Cc1c2ccncc2c(C)c2c1[nH]c1ccccc12 [ELLIPTECINE] | – | – | – | – | – | – | – | – | – | – | – | – | < 5.00 | – | – | – | – | – | – | – | – |
| COc1c(N2C[C@@H]3CCCN[C@@H]3C2)c(F)cc2c(=O)c(C(=O)O)cn(C3CC3)c12 [MOXIFLOXACIN] | 15 (≈ 0.0374 µM) | – | 30 (≈ 0.0747 µM) | > 100000 | 30 (≈ 0.0747 µM) | 300 (≈ 0.747 µM) | – | 30 (≈ 0.0747 µM) | > 100000 | 50000 (≈ 125 µM) | 700 (≈ 1.74 µM) | 12000 (≈ 29.9 µM) | – | – | 150 (≈ 0.374 µM) | 70 (≈ 0.174 µM) | 3 (≈ 0.00747 µM) | 30 (≈ 0.0747 µM) | > 100000 | – | IC50 [21]: 5000 ng/mL (≈ 12.5 µM); IC50 [22]: 850 ng/mL (≈ 2.12 µM) |
| C[C@H]1COc2c(N3CCN(C)CC3)c(F)cc3c(=O)c(C(=O)O)cn1c23.C[C@H]1COc2c(N3CCN(C)CC3)c(F)cc3c(=O)c(C(=O)O)cn1c23.O [LEVOFLOXACIN] | 30 | – | 150 | > 100000 | 70 | 150 | – | 70 | > 100000 | 100000 | 300 | 25000 | – | > 100000 | 150 | 150 | 30 | – | > 100000 | > 100000 | MIC [20]: 25000 ng/mL |
| CO/N=C1\CN(c2nc3c(cc2F)c(=O)c(C(=O)O)cn3C2CC2)CC1CN (configuration not stated) [GEMIFLOXACIN] | 7 (≈ 0.018 µM) | – | 15 (≈ 0.0385 µM) | > 100000 | 15 (≈ 0.0385 µM) | 70 (≈ 0.18 µM) | – | 15 (≈ 0.0385 µM) | > 100000 | 50000 (≈ 128 µM) | 70 (≈ 0.18 µM) | 6000 (≈ 15.4 µM) | – | 50000 (≈ 128 µM) | 300 (≈ 0.77 µM) | 15 (≈ 0.0385 µM) | 0.3 (≈ 0.00077 µM) | 15 (≈ 0.0385 µM) | > 100000 | 100000 (≈ 257 µM) | MIC [20]: 50000 ng/mL (≈ 128 µM) |
| COc1ccc2c(c1)[nH]c1c2sc2c1c(=O)c(C(=O)O)cn2C1CC1 | 0.3 (≈ 0.000847 µM) | 5.80 | 150 (≈ 0.423 µM) | > 100000 | 7 (≈ 0.0198 µM) | 30 (≈ 0.0847 µM) | 5.59 | 15 (≈ 0.0423 µM) | > 100000 | > 100000 | > 100000 | 1500 (≈ 4.23 µM) | < 5.00 | 6000 (≈ 16.9 µM) | 3000 (≈ 8.47 µM) | 150 (≈ 0.423 µM) | 0.03 (≈ 8.47e-05 µM) | > 100000 | > 100000 | > 100000 | IC50 [21]: > 24000 ng/mL; IC50 [22]: 1100 ng/mL (≈ 3.1 µM) |
| Clc1ccc(COC(Cn2ccnc2)c2ccc(Cl)cc2Cl)c(Cl)c1 (configuration not stated) [MICONAZOLE] | – | – | – | 3000 (≈ 7.21 µM) | – | – | – | – | 6000 (≈ 14.4 µM) | – | – | – | – | – | – | – | – | – | 12000 (≈ 28.8 µM) | – | – |
| O=C(O)c1cn(C2CC2)c2sc3c4ccc(F)cc4[nH]c3c2c1=O | 0.015 (≈ 4.38e-05 µM) | 5.72 | 150 (≈ 0.438 µM) | > 100000 | 3 (≈ 0.00876 µM) | 7 (≈ 0.0204 µM) | 5.57 | 3 (≈ 0.00876 µM) | > 100000 | > 100000 | > 100000 | 700 (≈ 2.04 µM) | < 5.00 | 1500 (≈ 4.38 µM) | 150 (≈ 0.438 µM) | 30 (≈ 0.0876 µM) | 0.015 (≈ 4.38e-05 µM) | 50000 (≈ 146 µM) | 12000 (≈ 35.1 µM) | > 100000 | MIC [20]: > 100000 ng/mL |
| O=C(O)c1cn(C2CC2)c2cc(N3CCNCC3)c(F)cc2c1=O [CIPROFLOXACIN] | 30 (≈ 0.0905 µM) | – | 150 (≈ 0.453 µM) | > 100000 | 30 (≈ 0.0905 µM) | 300 (≈ 0.905 µM) | – | 300 (≈ 0.905 µM) | > 100000 | > 100000 | 70 (≈ 0.211 µM) | 100000 (≈ 302 µM) | – | – | 700 (≈ 2.11 µM) | 70 (≈ 0.211 µM) | 7 (≈ 0.0211 µM) | – | > 100000 | – | IC50 [21]: 4600 ng/mL (≈ 13.9 µM); IC50 [22]: 340 ng/mL (≈ 1.03 µM) |
